Assay results reported in ChEMBL document CHEMBL3045023, “Design, synthesis, and antiviral activity evaluation of phenanthrene-based antofine derivatives” (2012).

Experiments:
Format in all cases: functional
[1] = tested on: Tobacco mosaic virus; experiment: Antiviral activity against Tobacco mosaic virus (TMV) inoculation on Nicotiana tabacum L. whole leaves assessed as virus inactivation effect at 500 ug/mL measured 3 to 4 days post inoculation
Outline: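 TMV was mixed with an equal volume of compound solution for 30 min. The mixture was inoculated on the left half of N. tabacum L. leaves, and virus mixed with solvent on the right half as control. Local lesions were recorded 3–4 days post-inoculation, in triplicate. Inhibition % was calculated from average lesion numbers versus control.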

[2] = tested on: Tobacco mosaic virus; experiment: Antiviral activity against Tobacco mosaic virus (TMV) inoculation on Nicotiana tabacum L. whole leaves assessed as virus infection curative effect at 500 ug/mL measured 3 to 4 days post inoculation
Outline: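 Whole N. tabacum L. leaves of the same age were inoculated with TMV (6.0 × 10−3 mg/mL), then washed and dried. Compound was then smeared on the left half and solvent on the right half as control. Local lesions were counted 3–4 days post-inoculation, in triplicate. Inhibition % was calculated from average lesion numbers versus control.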

[3] = tested on: Tobacco mosaic virus; experiment: Antiviral activity against Tobacco mosaic virus (TMV) inoculation on Nicotiana tabacum L. whole leaves assessed as virus infection protective effect at 500 ug/mL measured 3 to 4 days post inoculation
Outline: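 On N. tabacum L. leaves of the same age, compound was smeared on the left half and solvent on the right half as control. After 12 h, leaves were dusted with silicon carbide, brush-inoculated with TMV (6 × 10−3 mg/mL), then washed. Local lesions were counted 3–4 days later, in triplicate. Inhibition % was calculated from average lesion numbers versus control.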

[4] = tested on: Tobacco mosaic virus; experiment: Antiviral activity against Tobacco mosaic virus (TMV) assessed as inhibition of viral growth at 500 ug/mL; conditions: read-out: GI
Outline: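 Leaves of 5–6-growth-stage tobacco were rub-inoculated with TMV juice (5.88 × 10−2 μg/mL), then cut into halves along the main vein. One half was immersed in 500 μg/mL compound and the other in double-distilled water, each for 20 min. Halves were cultured at 25 °C for 72 h, with at least 3 replicates. Inhibition % = (control − treated average lesion number)/control × 100.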

| SMILES | Activity [1] | Activity [2] | Activity [3] | inhibition of growth at 500 µg/mL [4] |
| --- | --- | --- | --- | --- |
| COc1cc2cc(C(=O)N3CCC[C@H]3C=O)c3cc(OC)c(OC)cc3c2cc1OC | 15.2% | 20.3% | 21.4% | 22.2% |
| CCN(CC)C(=O)[C@H]1CCCN1Cc1c(Br)c2cc(OC)c(OC)cc2c2c(Br)c(OC)ccc12 | 30.2% | 35.8% | 39.2% | 42.6% |
| COc1cc2cc(CN3CCCCC3)c3cc(OC)c(OC)cc3c2cc1OC | 30% | 35.2% | 35.9% | 38.4% |
| CC(=O)N1CN(C(C)=O)C(=O)NC1=O | – | – | – | 50% |
| COc1cc2c(Br)c(CN3CCC[C@H]3C(=O)O)c3cc(OC)c(OC)cc3c2cc1OC | 17% | 13.5% | 10.2% | 20.4% |
| COc1cc2c(Br)c(CN3CCC[C@H]3C#N)c3cc(OC)c(OC)cc3c2cc1OC | 10.3% | 18.2% | 33.3% | 24.7% |
| CCN(CC)C(=O)[C@@H]1CCCN1Cc1c(Br)c2ccc(OC)c(Br)c2c2cc(OC)c(OC)cc12 | 17.8% | 22.3% | 15.3% | 19.6% |
| COc1cc2cc(C(=O)N3CCC[C@H]3CBr)c3cc(OC)c(OC)cc3c2cc1OC | 27.6% | 26.7% | 36.9% | 21.9% |
| CCN(CC)C(=O)[C@H]1CCCN1Cc1c(Br)c2ccc(OC)cc2c2cc(OC)c(OC)cc12 | 26.9% | 31.6% | 27.1% | 35.6% |
| COc1cc2cc(C(=O)N3CCCCC3)c3cc(OC)c(OC)cc3c2cc1OC | 24.5% | 28.9% | 30.6% | 32.5% |
| CCN(CC)C(=O)[C@@H]1CCCN1Cc1c(Br)c2ccc(OC)cc2c2cc(OC)c(OC)cc12 | 23.7% | 8.9% | 16.8% | 12.5% |
| NC(=O)c1ncn([C@@H]2O[C@H](CO)[C@@H](O)[C@H]2O)n1 [RIBAVIRIN] | 32.1% | 34.5% | 34.2% | 38.5% |
| CCN(CC)C(=O)[C@H]1CCCN1Cc1c(Br)c2cc(OC)c(OC)cc2c2cc(OC)ccc12 | 27.6% | 31.4% | 33.1% | 35.7% |
| COc1ccc2c(CN3CCC[C@H]3C#N)c(Br)c3cc(OC)c(OC)cc3c2c1 | 12.6% | 20.5% | 15.3% | 22.7% |
| COc1ccc(/C=C(/C(=O)O)c2ccc(OC)c(OC)c2)cc1OC | 4.1% | 2.7% | 1.9% | 2.3% |
| CCN(CC)C(=O)[C@H]1CCCN1Cc1c(Br)c2cc(OC)c(OC)cc2c2cc(OC)c(OC)cc12 | 21.3% | 30.2% | 27.6% | 33.3% |
| COc1ccc(/C=C(/C(=O)N2CCC[C@H]2CO)c2ccc(OC)c(OC)c2)cc1OC | 20.9% | 18.1% | 19.3% | 11.7% |
| CCN(CC)C(=O)[C@H]1CCCCN1Cc1c(Br)c2cc(OC)c(OC)cc2c2cc(OC)ccc12 | 15.4% | 17.6% | 21.3% | 12.1% |
| CCN(CC)C(=O)[C@H]1CCCN1Cc1c(Br)c2ccc(OC)c(Br)c2c2cc(OC)c(OC)cc12 | 10.4% | 13.3% | 20.3% | 22.4% |
| COc1cc2cc(CN3CCC[C@H]3CO)c3cc(OC)c(OC)cc3c2cc1OC | 17.4% | 23.5% | 25.2% | 15.9% |
| COc1cc2c(Br)c(CN3CCC[C@H]3C(N)=O)c3cc(OC)c(OC)cc3c2cc1OC | 42.1% | 36.6% | 39.5% | 44.3% |
| CCN(CC)C(=O)[C@@H]1CCCCN1Cc1c(Br)c2cc(OC)c(OC)cc2c2cc(OC)c(OC)cc12 | 21.5% | 26.3% | 28.5% | 19.7% |

| SMILES | Activity [1] | Activity [2] | Activity [3] | inhibition of growth at 500 µg/mL [4] |
| --- | --- | --- | --- | --- |
| COc1cc2cc(CN3CCC[C@H]3CBr)c3cc(OC)c(OC)cc3c2cc1OC | 20.3% | 16.3% | 21.1% | 32.1% |
| COc1cc2cc(CN3C(=O)CC[C@H]3C(=O)OC(C)(C)C)c3cc(OC)c(OC)cc3c2cc1OC | 27.1% | 16.8% | 23.5% | 14.2% |
| COc1cc2cc(C(=O)N3CCC[C@H]3CO)c3cc(OC)c(OC)cc3c2cc1OC | 29.5% | 30.2% | 25.6% | 32.8% |
| O=C1NCNC(=O)N1 | – | – | – | 50% |
| COc1ccc2c(Br)c(CN3CCC[C@H]3C#N)c3cc(OC)c(OC)cc3c2c1 | 27.7% | 18.9% | 24.5% | 20.9% |
| CCN(CC)C(=O)[C@@H]1CCCN1Cc1c(Br)c2cc(OC)c(OC)cc2c2cc(OC)ccc12 | 15.7% | 14.2% | 18.9% | 23.5% |
| COc1cc2c(Br)c(CN3CCC[C@@H]3C(N)=O)c3cc(OC)c(OC)cc3c2cc1OC | 0% | 12.2% | 15.3% | 10.5% |
| CCN(CC)C(=O)[C@@H]1CCCN1Cc1c(Br)c2cc(OC)c(OC)cc2c2c(Br)c(OC)ccc12 | 20.7% | 23.5% | 26.1% | 32.5% |
| COc1ccc2c(Br)c(CN3CCC[C@H]3C(N)=O)c3cc(OC)c(OC)cc3c2c1 | 12.3% | 30.7% | 32.4% | 35.5% |
| COC(=O)[C@@H]1CCCN1Cc1c(Br)c2cc(OC)c(OC)cc2c2cc(OC)c(OC)cc12 | 21.4% | 27.8% | 33.3% | 19.6% |
| COc1cc2cc(CN3C(=O)CC[C@H]3C(=O)O)c3cc(OC)c(OC)cc3c2cc1OC | 33.7% | 25.6% | 35.3% | 32.4% |
| COc1cc2c(Br)c(CBr)c3cc(OC)c(OC)cc3c2cc1OC | 4.3% | 1.8% | 5.2% | 6.1% |
| COc1cc2cc(C(=O)N3CCC[C@H]3C#N)c3cc(OC)c(OC)cc3c2cc1OC | 17.6% | 15.6% | 10.3% | 12.5% |
| COc1ccc2c(CN3CCC[C@H]3C(N)=O)c(Br)c3cc(OC)c(OC)cc3c2c1 | 14.5% | 5.6% | 0% | 0% |
| COc1cc2cc(C(=O)O)c3cc(OC)c(OC)cc3c2cc1OC | 4.2% | 3.6% | 4.8% | 0% |
| CCN(CC)C(=O)[C@@H]1CCCCN1Cc1c(Br)c2cc(OC)c(OC)cc2c2cc(OC)ccc12 | 25.2% | 26.4% | 34.3% | 30.7% |
| COc1cc2c(Br)c(CN3CCC[C@H]3C(=N)OC(C)(C)C)c3cc(OC)c(OC)cc3c2cc1OC | 36.6% | 40.3% | 42.2% | 39.7% |
| CCN(CC)C(=O)[C@H]1CCCCN1Cc1c(Br)c2cc(OC)c(OC)cc2c2cc(OC)c(OC)cc12 | 13.7% | 14.2% | 21.7% | 23.5% |
| CCN(CC)C(=O)c1cccn1Cc1c(Br)c2cc(OC)c(OC)cc2c2cc(OC)c(OC)cc12 | 20% | 10.6% | 13.1% | 18.2% |
| COC(=O)[C@@H]1CCCN1C(=O)/C(=C/c1ccc(OC)c(OC)c1)c1ccc(OC)c(OC)c1 | 21.1% | 17.2% | 23.6% | 17.5% |
| COc1cc2cc(C(=O)N3CCC[C@H]3C(N)=O)c3cc(OC)c(OC)cc3c2cc1OC | 25.3% | 23.5% | 24.3% | 27% |
| CCN(CC)C(=O)[C@@H]1CCCN1Cc1c(Br)c2cc(OC)c(OC)cc2c2cc(OC)c(OC)cc12 | 22% | 21.6% | 25.3% | 17.2% |
